Laboratory results: ChEMBL document CHEMBL1629705, “PSI-7851, a pronucleotide of beta-D-2'-deoxy-2'-fluoro-2'-C-methyluridine monophosphate, is a potent and pan-genotype inhibitor of hepatitis C virus replication” (Antimicrob Agents Chemother, 2010)
Values belong to the compound of their own block, whether it stands above or below them. Activity calls are given as the source filed them. The calls are words filed in the database; no cut-off is given here.

Columns and labels:
[1] = tested on: Hepatitis C virus; experiment: Antiviral activity against Hepatitis C virus Con1 infected in human lunet cells assessed as inhibition of viral RNA replication after 4 days by luciferase reporter gene assay; format: functional, organism-based, Hepacivirus hominis; settings: 96 h
In short: (§1)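 Genotype 1b Con1 subgenomic replicon cells (ET-lunet, 3,000 cells/well, firefly luciferase ET replicon; clone A, 1,500 cells/well) incubated 4 days with serially diluted compound. Replication read by luciferase luminescence and/or real-time RT-PCR.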

[2] = tested on: Hepatitis C virus; experiment: Antiviral activity against Hepatitis C virus isolate Con1 infected in human HuH-7 cells assessed as inhibition of viral RNA replication after 4 days by luciferase reporter gene assay; format: functional, Hepacivirus hominis; settings: Con1, Huh-7, 96 h; in short: as §1
[3] = tested on: Hepatitis C virus; experiment: Antiviral activity against Hepatitis C virus assessed as inhibition of viral rebound at 0.1 uM after 3 weeks in presence of G418; format: functional, organism-based; settings: Hepacivirus hominis
In short: (§2)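 ET-lunet replicon cells seeded at 1 × 10^5/well without G418, treated at 0.1, 1 or 2 μM (final DMSO 0.5%). Passaged 1:3–1:4 every 3–4 days for 3 weeks with fresh compound. Then compound withdrawn and cells grown 3 more weeks in 0.25 mg/ml G418. HCV RNA by RT-PCR (ΔΔCt vs rRNA and DMSO controls, log change). Colonies fixed in formaldehyde and stained with crystal violet at 6 weeks.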

[4] = tested on: Hepatitis C virus; experiment: Antiviral activity against Hepatitis C virus assessed as inhibition of viral rebound at 1 uM after 3 weeks in presence of G418; format: functional, organism-based; settings: Hepacivirus hominis
In short: (§3)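 ET-lunet replicon cells, 1 × 10^5/well, no G418, with compound at 0.1, 1 or 2 μM (final DMSO 0.5%). Passaged 1:3 or 1:4 every 3–4 days for 3 weeks with fresh compound, then 3 more weeks with 0.25 mg/ml G418 and no inhibitor. HCV RNA by RT-PCR normalized to rRNA (ΔΔCt vs DMSO) at each passage. Crystal violet colony staining at 6 weeks.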

[5] = tested on: Hepatitis C virus; experiment: Antiviral activity against Hepatitis C virus assessed as inhibition of viral rebound at 2 uM after 3 weeks in presence of G418; format: functional, organism-based; settings: Hepacivirus hominis; in short: as §3
[6] = tested on: Hepatitis C virus; experiment: Antiviral activity against Hepatitis C virus assessed as log reduction in viral RNA at 0.1 uM after 3 weeks; format: functional, Hepacivirus hominis; in short: as §2
[7] = tested on: Hepatitis C virus; experiment: Antiviral activity against Hepatitis C virus; format: functional, organism-based, Hepacivirus hominis
[8] = tested on: Hepatitis C virus; experiment: Antiviral activity against Hepatitis C virus assessed as clearance of HCV from replicon cells at 1 uM; format: functional, organism-based; settings: Hepacivirus hominis; in short: as §3
[9] = tested on: Hepatitis C virus; experiment: Antiviral activity against Hepatitis C virus assessed as clearance of HCV from replicon cells at 2 uM; format: functional, organism-based; settings: Hepacivirus hominis; in short: as §3
[10] = target: T1, DNA-directed RNA polymerase II subunit RPB1 (Homo sapiens, UniProt P24928); experiment: Inhibition of human RNA polymerase 2
In short: (§4)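 In vitro transcription by HeLa nuclear extract from CMV immediate-early promoter DNA. Mix: 400 μM ATP, CTP and UTP, 16 μM GTP, [α-32P]GTP, 3 mM MgCl2, in 20 mM HEPES pH 7.9 buffer with KCl, EDTA, DTT and glycerol. Inhibitor up to 1 mM. 30°C for 60 min. RNA purified, run on 6% sequencing gel and quantified by phosphorimager.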

[11] = target: T1, DNA-directed RNA polymerase II subunit RPB1; experiment: Inhibition of human RNA polymerase 2 assessed as synthesis of RNA products at 1 uM; in short: as §4
[12] = target: T1, DNA-directed RNA polymerase II subunit RPB1; experiment: Inhibition of human RNA polymerase 2 assessed as synthesis of RNA products at 500 uM; in short: as §4
[13] = target: DNA polymerase beta (Homo sapiens, UniProt P06746); experiment: Inhibition of human DNA polymerase beta assessed as incorporation of [alpha-32P]dCTP up to 1mM preincubated for 30 mins by whatman DE81 paper binding assay
In short: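 Human DNA polymerase β at 18 μg/ml final, in 50 mM Tris pH 7.5, 50 mM NaCl, 5 mM MgCl2, activated calf thymus DNA and 20 μM each dNTP with [α-32P]dCTP. Triphosphate up to 1 mM. 37°C, stopped at 30 min with EDTA. Products quantified by DE81 paper binding; IC50 by nonlinear fit.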

[14] = target: T2, DNA polymerase subunit gamma-1 (Homo sapiens, UniProt P54098); experiment: Inhibition of human DNA polymerase gamma assessed as incorporation of [alpha-32P]dCTP up to 1mM preincubated for 30 mins by whatman DE81 paper binding assay
T2 sequence (P54098 whole entry): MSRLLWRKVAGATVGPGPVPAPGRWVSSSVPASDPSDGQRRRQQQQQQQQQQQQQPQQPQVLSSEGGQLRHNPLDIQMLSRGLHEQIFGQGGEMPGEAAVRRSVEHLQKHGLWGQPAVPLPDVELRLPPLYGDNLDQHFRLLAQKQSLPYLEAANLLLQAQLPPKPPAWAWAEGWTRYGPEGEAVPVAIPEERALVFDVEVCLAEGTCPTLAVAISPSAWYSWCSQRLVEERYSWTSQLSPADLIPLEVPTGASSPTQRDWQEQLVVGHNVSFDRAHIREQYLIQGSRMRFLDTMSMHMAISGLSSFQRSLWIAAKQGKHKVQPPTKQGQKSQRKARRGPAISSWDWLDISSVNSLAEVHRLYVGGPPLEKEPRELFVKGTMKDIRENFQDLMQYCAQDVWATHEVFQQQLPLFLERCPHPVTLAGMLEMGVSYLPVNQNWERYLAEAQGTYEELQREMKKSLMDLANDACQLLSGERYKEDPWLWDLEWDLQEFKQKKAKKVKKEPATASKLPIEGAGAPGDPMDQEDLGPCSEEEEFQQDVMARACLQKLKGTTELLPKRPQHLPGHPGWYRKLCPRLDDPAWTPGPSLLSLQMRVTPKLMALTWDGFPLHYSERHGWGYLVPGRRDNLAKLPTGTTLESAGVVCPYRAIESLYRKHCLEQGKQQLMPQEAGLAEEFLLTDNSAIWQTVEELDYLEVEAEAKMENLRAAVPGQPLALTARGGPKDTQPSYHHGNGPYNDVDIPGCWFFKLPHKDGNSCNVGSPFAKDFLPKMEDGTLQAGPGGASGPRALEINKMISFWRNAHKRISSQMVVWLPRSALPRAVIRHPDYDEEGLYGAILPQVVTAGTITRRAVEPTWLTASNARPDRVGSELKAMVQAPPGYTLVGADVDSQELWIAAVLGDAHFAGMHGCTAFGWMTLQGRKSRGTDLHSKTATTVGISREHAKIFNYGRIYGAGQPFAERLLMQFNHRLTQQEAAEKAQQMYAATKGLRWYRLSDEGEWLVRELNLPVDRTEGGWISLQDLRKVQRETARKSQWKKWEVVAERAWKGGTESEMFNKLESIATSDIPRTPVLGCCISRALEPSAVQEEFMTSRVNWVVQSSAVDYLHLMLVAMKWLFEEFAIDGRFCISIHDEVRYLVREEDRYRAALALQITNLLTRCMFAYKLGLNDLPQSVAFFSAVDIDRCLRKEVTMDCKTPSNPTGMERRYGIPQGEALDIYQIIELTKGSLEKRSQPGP
In short: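 Human DNA polymerase α (20 μg/ml) or γ (50 μg/ml) in 50 mM Tris pH 7.5, 50 mM NaCl, activated calf thymus DNA, 20 μM each dNTP, [α-32P]dCTP, 5 mM MgCl2. Nucleotide inhibitor up to 1 mM. 37°C, quenched with EDTA at 30 min. Product measured by DE81 paper binding; IC50 by nonlinear fit.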

[15] = tested on: Hepatitis C virus; experiment: Antiviral activity against Hepatitis C virus harboring NS5B polymerase S96T/N142T mutant gene infected in human […] cells by luciferase-based replicon assay; format: functional, Hepacivirus hominis
In short: (§5)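 ET-lunet cells with the ET genotype 1b replicon, wild-type or S96T/N142T (ET replicon with these mutations electroporated into Lunet cells, selected in 0.2 mg/ml G418). 3,000 cells/well, 4 days with serially diluted compound. Firefly luciferase luminescence read-out; EC90 from dose–response.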

[16] = tested on: Hepatitis C virus; experiment: Antiviral activity against Hepatitis C virus harboring NS5B polymerase S282T mutant gene infected in human HuH7 cells by luciferase-based replicon assay; format: functional, Hepacivirus hominis; settings: Huh-7
[17] = tested on: Hepatitis C virus; experiment: Antiviral activity against Hepatitis C virus harboring NS5B polymerase S96T mutant gene infected in human lunet cells by luciferase-based replicon assay; format: functional, Hepacivirus hominis; in short: as §5
[18] = tested on: Hepatitis C virus; experiment: Antiviral activity against Hepatitis C virus harboring wild-type NS5B infected in human lunet cells by luciferase-based replicon assay; format: functional, Hepacivirus hominis; in short: as §5
[19] = tested on: Hepatitis C virus; experiment: Selectivity ratio of EC90 for Hepatitis C virus harboring NS5B polymerase S96T mutant gene to EC90 for HCV harboring wild type NS5B polymerase; format: functional, Hepacivirus hominis
[20] = tested on: Hepatitis C virus; experiment: Selectivity ratio of EC90 for Hepatitis C virus harboring NS5B polymerase S282T mutant gene to EC90 for Hepatitis C virus harboring wild-type NS5B polymerase; format: functional, Hepacivirus hominis
In short: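 Clone A genotype 1b (Con1) replicon cells, wild-type or S282T mutant (selected with 2′-C-methyladenosine). 1,500 cells/well, 4 days with serially diluted compound. HCV RNA by real-time RT-PCR; EC90 from dose–response.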

[21] = tested on: Hepatitis C virus; experiment: Antiviral activity against Hepatitis C virus harboring wild-type NS5B infected in human HuH7 cells by luciferase-based replicon assay; format: functional, Hepacivirus hominis; settings: Huh-7

SMILES: Nc1ccn([C@@H]2O[C@H](COP(=O)(O)OP(=O)(O)OP(=O)(O)O)C[C@H]2O)c(=O)n1
IC50 [10]: > 500 µM | inhibition [11]: Active | inhibition [12]: 67%

SMILES: C[C@@]1(CO)[C@H](O)CC[C@@]2(C)[C@H]1CC[C@H]1C[C@@H]3C[C@@]12CC[C@]3(O)CO [APHIDICOLIN]
IC50 [13]: > 100 µM | IC50 [14]: > 100 µM

SMILES: [N-]=[N+]=N[C@]1(CO)O[C@@H](n2ccc(N)nc2=O)[C@H](O)[C@@H]1O [4'-AZIDOCYTIDINE]
EC90 [15]: 80.1 µM | EC90 [16]: 24.9 µM | EC90 [17]: 80.1 µM | EC90 [18]: 17 µM | Selectivity ratio [19]: 4.7 | Selectivity ratio [20]: 1.3 | EC90 [21]: 18.6 µM

Further lines, with some results ahead:

EC50 [1]: 0.075 µM | EC90 [1]: 0.52 µM | EC90 [2]: 0.45 µM
SMILES: C[C@@]1(F)[C@H](O)[C@@H](CO)O[C@H]1n1ccc(N)nc1=O

EC50 [7]: 0.11 µM
SMILES: CC(C)CCn1c(=O)c(C2=NS(=O)(=O)c3cc(N(C)S(C)(=O)=O)ccc3N2)c(O)c2cccn21
Activity [3]: inactive | Activity [4]: inactive | Activity [5]: Active | FC [6]: 0.69 | Activity [8]: inactive | Activity [9]: inactive
